In ChEMBL document CHEMBL1287651, “Synthesis and in vitro antibacterial activity of fluoroquinolone derivatives containing 3-(N'-alkoxycarbamimidoyl)-4-(alkoxyimino) pyrrolidines” (2010):
Converted amounts (≈) assume the structure as drawn.

How the values were obtained:
Format in all cases: functional
[1] = system: Staphylococcus epidermidis; assay: Antibacterial activity against methicillin-sensitive Staphylococcus epidermidis 09-6 after 18 to 24 hrs by twofold serial dilution method
Procedure, shortened: (§1)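 Standard twofold serial agar dilution method on agar media for MIC determination. Screened against representative Gram-positive and Gram-negative strains. Levofloxacin and GMFX served as control drugs.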

Staphylococcus aureus [2] = assay: Antibacterial activity against methicillin-sensitive Staphylococcus aureus 08-2 after 18 to 24 hrs by twofold serial dilution method; procedure, shortened: as §1
Pseudomonas aeruginosa [3] = assay: Antibacterial activity against Pseudomonas aeruginosa 09-33 after 18 to 24 hrs by twofold serial dilution method
Procedure, shortened: (§2)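 MIC determined by the standard twofold serial dilution method on agar media, screening against Gram-positive and Gram-negative strains. Levofloxacin and gemifloxacin were run alongside as reference drugs.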

Streptococcus pneumoniae [4] = assay: Antibacterial activity against Streptococcus pneumoniae 08-4 after 18 to 24 hrs by twofold serial dilution method; procedure, shortened: as §2
[5] = system: Staphylococcus epidermidis; assay: Antibacterial activity against methicillin-sensitive Staphylococcus epidermidis 09-3 after 18 to 24 hrs by twofold serial dilution method; procedure, shortened: as §1
Escherichia coli [6] = assay: Antibacterial activity against Escherichia coli ATCC 25922 after 18 to 24 hrs by twofold serial dilution method; procedure, shortened: as §2
Klebsiella pneumoniae [7] = assay: Antibacterial activity against Klebsiella pneumoniae 09-22 after 18 to 24 hrs by twofold serial dilution method; procedure, shortened: as §2
Enterococcus faecalis [8] = assay: Antibacterial activity against Enterococcus faecalis 08-12 after 18 to 24 hrs by twofold serial dilution method; procedure, shortened: as §2
[9] = system: Staphylococcus epidermidis; assay: Antibacterial activity against methicillin-resistant Staphylococcus epidermidis 09-4 after 18 to 24 hrs by twofold serial dilution method; procedure, shortened: as §1
Pseudomonas aeruginosa [10] = assay: Antibacterial activity against Pseudomonas aeruginosa 09-34 after 18 to 24 hrs by twofold serial dilution method; procedure, shortened: as §2
Klebsiella pneumoniae [11] = assay: Antibacterial activity against Klebsiella pneumoniae 09-21 after 18 to 24 hrs by twofold serial dilution method; procedure, shortened: as §2
Pseudomonas aeruginosa [12] = assay: Antibacterial activity against Pseudomonas aeruginosa 09-32 after 18 to 24 hrs by twofold serial dilution method; procedure, shortened: as §2
Enterococcus faecium [13] = assay: Antibacterial activity against Enterococcus faecium 08-7 after 18 to 24 hrs by twofold serial dilution method; procedure, shortened: as §2
Enterococcus faecium [14] = assay: Antibacterial activity against Enterococcus faecium 08-2 after 18 to 24 hrs by twofold serial dilution method; procedure, shortened: as §2
Escherichia coli [15] = assay: Antibacterial activity against Escherichia coli 08-21 after 18 to 24 hrs by twofold serial dilution method; procedure, shortened: as §2
Klebsiella pneumoniae [16] = assay: Antibacterial activity against Klebsiella pneumoniae 09-23 after 18 to 24 hrs by twofold serial dilution method; procedure, shortened: as §2
Enterococcus faecalis [17] = assay: Antibacterial activity against Enterococcus faecalis 08-10 after 18 to 24 hrs by twofold serial dilution method; procedure, shortened: as §2
[18] = system: Staphylococcus epidermidis; assay: Antibacterial activity against methicillin-resistant Staphylococcus epidermidis 09-2 after 18 to 24 hrs by twofold serial dilution method; procedure, shortened: as §1
Streptococcus pneumoniae [19] = assay: Antibacterial activity against Streptococcus pneumoniae 08-2 after 18 to 24 hrs by twofold serial dilution method; procedure, shortened: as §2
Staphylococcus aureus [20] = assay: Antibacterial activity against methicillin-resistant Staphylococcus aureus 08-1 after 18 to 24 hrs by twofold serial dilution method; procedure, shortened: as §1
[21] = system: Staphylococcus epidermidis; assay: Antibacterial activity against methicillin-resistant Staphylococcus epidermidis 09-3 after 18 to 24 hrs by twofold serial dilution method; procedure, shortened: as §1
Pseudomonas aeruginosa [22] = assay: Antibacterial activity against Pseudomonas aeruginosa ATCC 27853 after 18 to 24 hrs by twofold serial dilution method; procedure, shortened: as §2
Pseudomonas aeruginosa [23] = assay: Antibacterial activity against Pseudomonas aeruginosa 09-35 after 18 to 24 hrs by twofold serial dilution method; procedure, shortened: as §2
Staphylococcus aureus [24] = assay: Antibacterial activity against Staphylococcus aureus ATCC […] after 18 to 24 hrs by twofold serial dilution method; procedure, shortened: as §2
Escherichia coli [25] = assay: Antibacterial activity against Escherichia coli 08-22 after 18 to 24 hrs by twofold serial dilution method; procedure, shortened: as §2

SMILES | MIC [1] [µg/mL] | MIC (Staphylococcus aureus [2]) [µg/mL] | MIC (Pseudomonas aeruginosa [3]) [µg/mL] | MIC (Streptococcus pneumoniae [4]) [µg/mL] | MIC [5] [µg/mL] | MIC (Escherichia coli [6]) [µg/mL] | MIC (Klebsiella pneumoniae [7]) [µg/mL] | MIC (Enterococcus faecalis [8]) [µg/mL] | MIC [9] [µg/mL] | MIC (Pseudomonas aeruginosa [10]) [µg/mL] | MIC (Klebsiella pneumoniae [11]) [µg/mL] | MIC (Pseudomonas aeruginosa [12]) [µg/mL] | MIC (Enterococcus faecium [13]) [µg/mL] | MIC (Enterococcus faecium [14]) [µg/mL] | MIC (Escherichia coli [15]) [µg/mL] | MIC (Klebsiella pneumoniae [16]) [µg/mL] | MIC (Enterococcus faecalis [17]) [µg/mL] | MIC [18] [µg/mL] | MIC (Streptococcus pneumoniae [19]) [µg/mL] | MIC (Staphylococcus aureus [20]) [µg/mL] | further results
CCO/N=C1\CN(c2c(F)cc3c(=O)c(C(=O)O)cn4c3c2OC[C@@H]4C)CC1/C(N)=N\O (stereo not given in full) | 0.25 (≈ 0.559 µM) | 0.25 (≈ 0.559 µM) | > 128 | 16 (≈ 35.8 µM) | 0.25 (≈ 0.559 µM) | > 128 | 16 (≈ 35.8 µM) | > 128 | 0.5 (≈ 1.12 µM) | > 128 | > 128 | 64 (≈ 143 µM) | > 128 | > 128 | > 128 | > 128 | > 128 | 0.5 (≈ 1.12 µM) | > 128 | 0.25 (≈ 0.559 µM) | MIC [21]: 0.25 µg/mL (≈ 0.559 µM); MIC (Pseudomonas aeruginosa [22]): 32 µg/mL (≈ 71.5 µM); MIC (Pseudomonas aeruginosa [23]): 64 µg/mL (≈ 143 µM); MIC (Staphylococcus aureus [24]): 0.25 µg/mL (≈ 0.559 µM); MIC (Escherichia coli [25]): > 128 µg/mL
CCO/N=C(/N)C1CN(c2c(F)cc3c(=O)c(C(=O)O)cn(CCF)c3c2F)C/C1=N\OC (stereo not given) | 0.25 (≈ 0.533 µM) | 0.25 (≈ 0.533 µM) | > 128 | 1 (≈ 2.13 µM) | 0.5 (≈ 1.07 µM) | > 128 | 2 (≈ 4.26 µM) | > 128 | 0.25 (≈ 0.533 µM) | > 128 | > 128 | > 128 | > 128 | > 128 | > 128 | > 128 | > 128 | 0.25 (≈ 0.533 µM) | 8 (≈ 17 µM) | 0.25 (≈ 0.533 µM) | MIC [21]: 0.125 µg/mL (≈ 0.266 µM); MIC (Pseudomonas aeruginosa [22]): > 128 µg/mL; MIC (Pseudomonas aeruginosa [23]): > 128 µg/mL; MIC (Staphylococcus aureus [24]): 0.25 µg/mL (≈ 0.533 µM); MIC (Escherichia coli [25]): > 128 µg/mL
CO/N=C1\CN(c2c(F)cc3c(=O)c(C(=O)O)cn(CCF)c3c2F)CC1/C(N)=N\O (stereo not given) | 1 (≈ 2.27 µM) | > 128 | > 128 | > 128 | 0.5 (≈ 1.13 µM) | > 128 | > 128 | > 128 | 0.5 (≈ 1.13 µM) | > 128 | > 128 | > 128 | > 128 | > 128 | > 128 | > 128 | > 128 | > 128 | 1 (≈ 2.27 µM) | 1 (≈ 2.27 µM) | MIC [21]: 1 µg/mL (≈ 2.27 µM); MIC (Pseudomonas aeruginosa [22]): > 128 µg/mL; MIC (Pseudomonas aeruginosa [23]): > 128 µg/mL; MIC (Staphylococcus aureus [24]): 1 µg/mL (≈ 2.27 µM); MIC (Escherichia coli [25]): > 128 µg/mL
CCO/N=C1\CN(c2c(F)cc3c(=O)c(C(=O)O)cn(C4CC4)c3c2OC(F)F)CC1/C(N)=N\OCC (stereo not given) | > 128 | 64 (≈ 122 µM) | > 128 | > 128 | > 128 | 128 (≈ 244 µM) | 64 (≈ 122 µM) | 64 (≈ 122 µM) | > 128 | > 128 | > 128 | > 128 | > 128 | > 128 | > 128 | > 128 | > 128 | 64 (≈ 122 µM) | > 128 | 2 (≈ 3.81 µM) | MIC [21]: 64 µg/mL (≈ 122 µM); MIC (Pseudomonas aeruginosa [22]): 128 µg/mL (≈ 244 µM); MIC (Pseudomonas aeruginosa [23]): > 128 µg/mL; MIC (Staphylococcus aureus [24]): 1 µg/mL (≈ 1.9 µM); MIC (Escherichia coli [25]): > 128 µg/mL
